For orientation: chromatographic logD means a lipophilicity value derived from retention on a column. A low value points to lower lipophilicity. The IC50 is the concentration that inhibits the measured activity by half. In general, AUC(0-inf) refers to total exposure, with the tail of the curve extrapolated. A higher AUC(0-inf) goes with high exposure. One may read the CL/F as clearance divided by bioavailability, as obtained after extravascular dosing. What is called solubility is the dissolved amount per volume that the medium holds. A lower solubility goes with a poorly soluble substance.

This is an account of results in ChEMBL document CHEMBL3997808 (J Med Chem, 2017).

Series [1] is described as follows: Lipophilicity, log D of the compound at pH 7.4 by RP-HPLC method. Type of series: physicochemical. The following applies: buffer. An outline of the steps:
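Chromatographic hydrophobicity index (CHI) log D at pH 7.4, calculated from the retention time in a fast-gradient reverse-phase HPLC run.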

In series [2] the target is T1, Receptor-interacting serine/threonine-protein kinase 1 (Homo sapiens, UniProt Q13546).
T1 sequence (Q13546 whole entry): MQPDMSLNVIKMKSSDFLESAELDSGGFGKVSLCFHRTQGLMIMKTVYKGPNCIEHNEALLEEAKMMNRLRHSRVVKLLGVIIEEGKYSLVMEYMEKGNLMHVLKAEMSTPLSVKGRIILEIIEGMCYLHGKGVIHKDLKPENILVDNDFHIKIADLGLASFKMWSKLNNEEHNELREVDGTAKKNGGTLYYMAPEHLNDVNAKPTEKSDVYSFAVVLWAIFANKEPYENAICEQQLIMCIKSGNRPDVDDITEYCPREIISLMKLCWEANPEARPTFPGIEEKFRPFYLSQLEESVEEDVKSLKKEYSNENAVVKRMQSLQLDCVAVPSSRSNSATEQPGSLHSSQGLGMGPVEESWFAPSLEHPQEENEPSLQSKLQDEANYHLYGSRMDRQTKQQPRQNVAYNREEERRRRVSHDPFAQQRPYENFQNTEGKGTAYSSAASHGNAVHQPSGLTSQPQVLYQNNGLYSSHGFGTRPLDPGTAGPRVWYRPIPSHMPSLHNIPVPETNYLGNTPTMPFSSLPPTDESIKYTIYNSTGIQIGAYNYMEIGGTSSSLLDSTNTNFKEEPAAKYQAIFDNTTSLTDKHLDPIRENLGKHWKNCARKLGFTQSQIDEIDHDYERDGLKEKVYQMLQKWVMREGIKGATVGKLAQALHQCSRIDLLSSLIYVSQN
In words: Displacement of (14-(2-{[3-({2-{[4-(cyanomethyl)phenyl]amino}-6-[(5-cyclopropyl-1H-pyrazol-3-yl)-amino]-4-pyrimidinyl}amino)propyl]amino}-2-oxoethyl)-16,16,18,18-tetramethyl-6,7,7a,8a,9,10,16,18-octahydrobenzo[2'',3'']indolizino-[8'',7'':5',6']pyrano[3',2':3,4]pyrido[1,2-a]indol-5-ium-2-sulfonate from human RIP1 (1 to 375 residues) expressed in baculovirus infected insect cells measured for 50 min.

Series [3] can be described thus: (§1) AUC (0 to infinity) in rat at 2 mg/kg, po. Type of series: ADME, organism-based. The arrangement: dose 2 mg/kg, route oral, time infinity. The following applies: in vivo.
Series [4] in a line: Drug level in rat hepatocytes treated with GSK2982772 at 10 uM measured up to 4 hrs. It counts as ADME, cell-based, Hepatocyte. An outline of the steps:
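Compound at 10 μM was incubated with hepatocyte suspensions at 1 million cells/mL. Incubation ran at 37°C under 5% CO2:95% O2 for up to 4 h.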

Series [5] deals with T1, Receptor-interacting serine/threonine-protein kinase 1. Briefly: Inhibition of human RIP1 (1 to 375 residues) expressed in baculovirus infected insect cells preincubated for 1 hr followed by ATP addition measured after 5 hrs by ADP-Glo luminescence assay. (ADP-Glo first removes unused ATP, then detects ADP through luciferase.)
The nature of series [6]: Clearance in rat at 2 mg/kg, po. Type of series: ADME, organism-based. The note with it: in vivo.
The subject of series [7] is Rattus norvegicus. Briefly: Volume of distribution in rat at 2 mg/kg, po. Type of series: ADME, organism-based. The note with it: in vivo.
The nature of series [8]: Solubility of the compound in FaSSIF. It counts as physicochemical.
Series [9] deals with Rattus norvegicus. Described as §1. Type of series: ADME, organism-based. The arrangement: dose 2 mg/kg, route oral, time infinity. The following applies: in vivo, BLD = below limit of detection.

Converted amounts (≈) assume the structure as drawn.

Regarding `CN1C(=O)[C@@H](NC(=O)c2cnn(Cc3ccccc3)c2)COc2ccccc21`, in series [1], the chromatographic logD amounted to 4. In series [2], the 50% inhibitory concentration (IC50) turned out to be 63 nM. Further, the area under the curve AUC(0-inf) in series [3] came out at 2900 ng·h/mL.

With `O=C(O)c1n[nH]c(Cc2ccccc2)n1`, the Drug metabolism result in [4] is reported as “Metabolite_Detected”.

Take `CN1C(=O)[C@@H](NC(=O)c2ncn(Cc3ccccc3)n2)COc2ccccc21`: the midpoint of inhibition in series [5], the IC50, lay at 0.63 nM. For the same molecule, the chromatographic logD in [1] was found to be 4.2. In series [3], the AUC(0-inf) was 280 ng·h/mL.

With `CCCCCc1cc(C(=O)N[C@H]2COc3ccccc3N(C)C2=O)no1`, in [2], the IC50 came to 100 nM.

The molecule `O=C(N[C@H]1CO[C@@H]2CCCC[C@H]2NC1=O)c1cc(Cc2ccccc2)on1` returned an IC50 in series [2] of over 10000 nM.

In the case of `CN1C(=O)[C@@H](NC(=O)c2coc(Cc3ccccc3)n2)COc2ccccc21`, the chromatographic logD in series [1] stood at 5.4. Further, the 50% inhibitory concentration (IC50) in series [2] is 794 nM.

Take `O=C(N[C@H]1CCOc2ccccc2NC1=O)c1cc(Cc2ccccc2)on1`: in series [2], the IC50 came out at 200 nM. The molecule also came in with an AUC(0-inf) in series [3] of 380 ng·h/mL.

Regarding `CN1C(=O)[C@@H](NC(=O)c2c[nH]c(Cc3ccccc3)n2)COc2ccccc21`, the chromatographic logD in series [1] was determined as 3.8. The same molecule registered an IC50 in series [2] of 1260 nM.

Take `CN1C(=O)[C@@H](NC(=O)c2n[nH]c(C(O)c3ccccc3)n2)COc2ccccc21` (some centres not stated): in series [4], the Drug metabolism result was “Metabolite_Detected”.

The molecule `CN1C(=O)[C@@H](NC(=O)c2noc(Cc3ccccc3)n2)COc2ccccc21` returned an IC50 in series [5] of 0.5 nM. The same molecule yielded a chromatographic logD in series [1] of 5.4. In [3], this molecule came in with an AUC(0-inf) of 33 ng·h/mL.

In turn, `CN1C(=O)[C@@H](NC(=O)c2cc(Cc3ccccc3)on2)COc2ccccc21` displayed a CL/F in series [6] of 69 mL/min/kg. In the series on Rattus norvegicus [7], this molecule returned a Vd of 8.5 L/kg. For the same molecule, the chromatographic logD in [1] was 5.9. Also, in series [3], the AUC(0-inf) was determined as 380 ng·h/mL. The same molecule had a solubility in series [8] of 30 µg/mL (≈ 79.5 µM).

As to `CN1C(=O)[C@@H](N)COc2ccccc21`, the Drug metabolism entry in series [4] is “Metabolite_Detected”.

Molecule `CN(C(=O)c1cc(Cc2ccccc2)on1)[C@H]1COc2ccccc2NC1=O` showed an IC50 in series [2] of over 10000 nM.

In turn, `CN1C(=O)[C@@H](NC(=O)c2cc(Cc3ccccc3)n(C)n2)COc2ccccc21` had an IC50 in series [5] of 0.4 nM. Further, in series [1], the chromatographic logD came out at 5.4. This molecule yielded an AUC(0-inf) in series [3] of 170 ng·h/mL.

Take `O=C(N[C@H]1COc2ccccc2N(C2CC2)C1=O)c1cc(Cc2ccccc2)on1`: the IC50 in series [2] is over 10000 nM.

In series [2], `O=C(N[C@@H]1CNc2ccccc2OC1)c1cc(Cc2ccccc2)on1` showed an IC50 of over 10000 nM.

Turning to `CC(C)Cc1cc(C(=O)N[C@H]2COc3ccccc3N(C)C2=O)no1`, in series [2], the IC50 was found to be 1600 nM.

In turn, `COC(=O)Nc1ccc2c(c1)N(C)C(=O)[C@@H](NC(=O)c1cc(Cc3ccccc3)on1)CO2` showed an IC50 in [5] of 0.32 nM. In [3], this molecule came in with an AUC(0-inf) of 1100 ng·h/mL.

In [5], `CN1C(=O)[C@@H](NC(=O)c2nnc(Cc3ccccc3)o2)COc2ccccc21` had a half-maximal inhibitory concentration (IC50) of 0.79 nM. Also, the chromatographic logD in [1] came to 4.9. The molecule further displayed a total exposure AUC(0-inf) in [3] of 130 ng·h/mL.

As to `Cc1cc(C(=O)N[C@H]2COc3ccccc3N(C)C2=O)no1`, the half-inhibitory concentration (IC50) in series [2] was found to be 12600 nM. This counts as double-digit micromolar.

As for `O=C(N[C@H]1COc2ccccc2NC1=O)c1n[nH]c(Cc2ccccc2)n1`, the Drug metabolism entry in series [4] is reported as “Metabolite_Detected”.

Take `CN1C(=O)[C@@H](NC(=O)c2cc(CC3CCCCC3)on2)COc2ccccc21`: the IC50 in [2] is 251 nM.

As to `O=C(NC1Cc2ccccc2NC1=O)c1cc(Cc2ccccc2)on1` (configuration not stated), the IC50 in series [2] is over 10000 nM.

For the molecule `CN1C(=O)[C@@H](NC(=O)c2cc(Cc3ccccc3)on2)CCc2ccccc21`, the chromatographic logD in series [1] turned out to be 6. Further, the total exposure AUC(0-inf) in series [3] was determined as 7 ng·h/mL.

In [5], `CN1C(=O)[C@@H](NC(=O)c2cc(Cc3ccccc3)on2)COc2ccc(-c3n[nH]c(=O)o3)cc21` came in with an IC50 of 0.5 nM. The chromatographic logD in [1] was determined as 4.4. The molecule also came in with an AUC(0-inf) in [3] of 2100 ng·h/mL. The same molecule registered a solubility in series [8] of 8 µg/mL (≈ 17.3 µM).

`CN1C(=O)[C@@H](NC(=O)c2cccc(Cc3ccccc3)c2)COc2ccccc21` returned a chromatographic logD in series [1] of 6.3. In series [2], this molecule came in with an IC50 of 251 nM.

`C[C@]1(NC(=O)c2cc(Cc3ccccc3)on2)COc2ccccc2NC1=O` displayed an IC50 in series [2] of over 10000 nM.

For the molecule `CN1C(=O)[C@@H](NC(=O)c2cn(Cc3ccccc3)nn2)COc2ccccc21`, the midpoint of inhibition in series [5], the IC50, lay at 1 nM. Further, the chromatographic logD in series [1] came out at 4.6. The AUC(0-inf) in series [3] came to 1300 ng·h/mL.

`CC(=O)Nc1ccc2c(c1)N(C)C(=O)[C@@H](NC(=O)c1cc(Cc3ccccc3)on1)CO2` gave an IC50 in series [5] of 0.32 nM. The molecule further came in with a total exposure AUC(0-inf) in series [3] of 450 ng·h/mL.

As to `CN1C[C@H](NC(=O)c2cc(Cc3ccccc3)on2)C(=O)N(C)c2ccccc21`, in [5], half-maximal inhibition (IC50) required 5 nM. This molecule also had a chromatographic logD in series [1] of 6. In series [3], the AUC(0-inf) was 82 ng·h/mL.

For the molecule `CN1C(=O)[C@@H](NC(=O)c2cc(Cc3ccccc3)ccn2)COc2ccccc21`, it took 2 nM to reach half-maximal inhibition in series [5] (IC50). This molecule returned a chromatographic logD in [1] of 6.4.

`CN1C(=O)[C@@H](NC(=O)c2nnn(Cc3ccccc3)n2)COc2ccccc21` showed an IC50 in [5] of 0.079 nM. The chromatographic logD in series [1] was 5. This molecule also displayed an AUC(0-inf) in series [3] of 240 ng·h/mL.

As to `CN1C(=O)[C@@H](NC(=O)c2cc(Cc3ccccc3)on2)CNc2ccccc21`, the chromatographic logD in series [1] was found to be 5. For the same molecule, the AUC(0-inf) in [3] turned out to be 800 ng·h/mL. Also, the concentration in solution in [8] (solubility) came to 97 µg/mL (≈ 258 µM).

`CN1C(=O)[C@@H](NC(=O)c2cc(Cc3ccccc3)on2)CSc2ccccc21`: the chromatographic logD in [1] amounted to 6.2. In addition, in the series on Rattus norvegicus [9], the AUC result is listed as “Bld”.

Molecule `CN1C(=O)[C@@H](NC(=O)c2ncc(Cc3ccccc3)s2)COc2ccccc21` yielded a chromatographic logD in series [1] of 6.5.

Consider `CN1C(=O)[C@@H](NC(=O)c2cn(Cc3ccccc3)cn2)COc2ccccc21`, for which the half-inhibitory concentration (IC50) in series [5] was found to be 0.4 nM. Besides, in series [1], the chromatographic logD was 4.2. The molecule further registered an AUC(0-inf) in [3] of 660 ng·h/mL.

Consider `CN1C(=O)[C@@H](NC(=O)c2cc(CN3CCCCC3)on2)COc2ccccc21`, for which the IC50 in series [2] is over 10000 nM.

In the case of `CCN1C(=O)[C@@H](NC(=O)c2cc(Cc3ccccc3)on2)COc2ccccc21`, in [2], the IC50 was determined as 3160 nM.

In the case of `CN1C(=O)[C@@H](NC(=O)c2cc(Cc3ccccc3)on2)COc2ccc(NS(C)(=O)=O)cc21`, inhibition in [5] was half-maximal at 0.63 nM (IC50).

Turning to `O=C(N[C@H]1COc2ccccc2NC1=O)c1cc(Cc2ccccc2)on1`, the AUC(0-inf) in [3] stood at 2200 ng·h/mL.

For `O=C(N[C@H]1COCCNC1=O)c1cc(Cc2ccccc2)on1`, in series [2], the half-maximal inhibitory concentration (IC50) was over 10000 nM.

`CN1C(=O)[C@@H](NC(=O)c2cc(Cc3ccccc3)on2)COc2ccc(-c3cc[nH]n3)cc21` had an IC50 in series [5] of 1 nM. In [3], this molecule registered an AUC(0-inf) of 600 ng·h/mL.

In series [5], `CN1C(=O)[C@@H](NC(=O)c2ncc(Cc3ccccc3)o2)COc2ccccc21` registered an IC50 of 0.05 nM. In [1], this molecule came in with a chromatographic logD of 5.6. Also, the AUC(0-inf) in series [3] was found to be 55 ng·h/mL.
